# APJ antagonist – APJ receptor antagonism. CHO-K1 APJ beta-arrestin complementation, luminescence. 0.32% of 330,000 active. inhibition, % at 20 µM;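 active = inhibition above about 40% at 20 µM, limit read from the data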;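 note: cells challenged with 10 nM apelin-13 agonist together with compound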
# EBI2 block – blocks human EBI2 receptor beta-arrestin signaling; EBI2 beta-arrestin recruitment, luminescence, 7a,25-OHC stimulated; inhibition, % at 5 µM; 0.81% of 360,000 active; AID 651636; in the data active = inhibition above about 38%;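 note: enzyme fragment complementation signal reports receptor beta-arrestin coupling in cells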
# APJ agonist – APJ receptor agonism | AID 2520 | 0.11% of 330,000 active | CHO-K1 APJ PathHunter beta-arrestin, luminescence; 0% DMSO wells, 100% apelin | activation, % at 20 µM | P35414;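 active = activation more than six SD over the plate average, tested at 20 µM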
#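 Incubation: overnight seeding, 90 min compound at 25 °C, 1 h detection; test system: PathHunter CHO-K1 APJ (AGTRL-1) beta-arrestin reporter cells; amount: 1000 cells/well; doses: one dose, 20 µM compound, 1% DMSO; measured by: beta-gal luminescence; measure: agonist-driven arrestin binding to APJ; benchmarks: negative DMSO alone, positive Apelin-13 at 10 nM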
# CCR6 antag – CCR6 (human) receptor antagonism; P51684; CHO-K1 CCR6 PathHunter beta-arrestin, luminescence, CCL20-stimulated; inhibition, % at 20 µM; 0.49% of 340,000 active; AID 493098;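 active = compounds whose inhibition of the agonist-driven luminescence signal at 20 µM reaches about 50%, limit read from the data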;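 note: cells stimulated with CCL20 at 14 nM final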
# CXCR6 block – blocks human CXCR6 beta-arrestin recruitment. O00574. CHO-K1 PathHunter CXCR6 beta-arrestin, luminescence. inhibition, % at 20 µM. 0.36% of 360,000 active; in the data active = inhibition above about 34%, passing the limit was not always enough;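 note: antagonist mode with CXCL16 agonist at 10 nM final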
# Target sequence (O00574 whole entry, looked up): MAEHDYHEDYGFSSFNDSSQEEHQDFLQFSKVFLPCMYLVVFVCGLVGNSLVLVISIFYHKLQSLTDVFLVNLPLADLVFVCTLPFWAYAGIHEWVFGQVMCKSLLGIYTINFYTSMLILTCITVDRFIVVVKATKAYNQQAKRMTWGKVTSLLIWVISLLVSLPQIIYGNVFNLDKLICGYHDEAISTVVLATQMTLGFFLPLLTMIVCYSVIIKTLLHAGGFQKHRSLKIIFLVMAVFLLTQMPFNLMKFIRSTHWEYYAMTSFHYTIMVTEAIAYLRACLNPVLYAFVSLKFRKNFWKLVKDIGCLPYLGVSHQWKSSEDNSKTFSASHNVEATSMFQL
# HTR2A ag – activates the mouse 5-HT2A serotonin receptor; CHO-K1 mHTR2A beta-arrestin complementation, luminescence; percent of 30 µM serotonin response; P35363; AID 624169; activation, % at 7.6 µM; 0.66% of 360,000 active;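 active = activation above a run cutoff, the mean activation of all tested compounds plus 3 SD, cut at about 14% in these data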
# APJ ag confirm – APJ receptor agonism confirmation | 10% of 310 active | activation, % at 20 µM | CHO-K1 APJ PathHunter beta-arrestin, luminescence | shares compounds with APJ agonist;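 active = activation above 40%, taking the highest of four retests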
# Numbers stand for hits; n = inactive; x = not tested or not shown. In the library only some 2.2% were active in any assay of this set; here they are far more common.
SMILES,APJ antagonist,EBI2 block,APJ agonist,CCR6 antag,CXCR6 block,HTR2A ag,APJ ag confirm
CCN(CC(=O)N1CCCC1)S(=O)(=O)c1cc(C)ccc1OC,n,n,30,n,n,n,n
Cc1ccc(C)c2[nH]c(=O)c(CCNC(=O)c3cc4ccccc4o3)cc12,n,n,12,n,n,n,n
COc1ccc(C2=Nc3ccccc3N(C(=O)c3ccc(C(F)(F)F)cc3)C2C(=O)NCc2ccccc2)cc1 (centres undefined),x,n,x,x,x,n,x
CN(C)CCCN(C(=O)c1ccc(S(=O)(=O)N2CCc3ccccc3C2)cc1)c1nc2ccc(F)cc2s1,n,n,46.8,n,n,n,n
Cc1ccc(S(=O)(=O)N2CCCCC2)cc1NC(=O)c1ccc(=O)[nH]c1,x,n,x,x,n,n,x
OC[C@@H]1CN(Cc2cccc(C(F)(F)F)c2)C[C@H](n2cnc3c(NCc4ccc(F)cc4)ncnc32)O1,x,n,x,x,n,n,x
CC(C)(C)NC(=O)C(c1ccncc1)n1c(-c2ccc(C(F)(F)F)cc2)nc2ccccc21 (centres undefined),x,n,x,x,x,n,x
CCCCc1ccc(N/C(N)=N/c2nc(C)cc(C)n2)cc1,n,n,43,n,n,n,n
Cc1ccc(Cl)cc1NC(=O)c1cc2ccccc2cc1O,n,n,22,n,n,n,n
CCN(CC)S(=O)(=O)c1ccc(OCC(=O)NC(=O)Cc2ccccc2)c([N+](=O)[O-])c1,n,n,12,n,n,n,n
Cc1cc(C)n(-c2nc(N(c3ccccc3)c3ccccc3)nc(-n3nc(C)cc3C)n2)n1,n,n,36.0,n,n,n,n
COc1cc2ccccc2cc1C(=O)Nc1ccc(N2CCN(C(=O)C(C)C)CC2)cc1,n,n,19.6,n,n,n,n
CC(=O)NC(CC(=O)NNC(=O)c1cc2ccccc2cc1O)c1ccccc1 (centres undefined),n,n,30,n,n,n,n
Cc1ccc2nc(N(CCCN(C)C)C(=O)c3ccc(S(=O)(=O)N4CCc5ccccc5C4)cc3)sc2c1,n,n,78.7,n,n,n,46.1
COc1cc(/C=N/NC(=O)c2ccc(NC(=O)C3CC3)cc2)ccc1OC(C)=O,n,n,n,n,n,n,x
OCC1CSC(=S)N1Cc1ccccc1 (centres undefined),x,n,x,x,n,n,x
COc1ccc2sc(N(CCCN(C)C)C(=O)c3ccc(S(=O)(=O)N4CCCC4)cc3)nc2c1,n,n,n,n,n,n,x
CCc1cc(C(=O)Nc2cc(S(=O)(=O)N3CCCCC3)ccc2N2CCN(C)CC2)sc1C,x,n,x,x,n,n,x
O=C(NCc1ccc(F)cc1)C1CCN(S(=O)(=O)c2cccnc2)CC1,n,n,n,n,n,n,x
Cc1cc(=O)oc(C)c1C(=O)N1CCN(Cc2ccc3c(c2)OCO3)CC1,n,n,n,n,n,n,x
C=CCOc1cccn2c(N(C=O)Cc3ccc(OC)cc3)c(CC)nc12,x,n,x,x,n,n,x
CC(=O)N1CCOc2ccc(S(=O)(=O)N3CCC(C(=O)Nc4ccc(C)cc4)CC3)cc21,n,n,n,n,n,n,x
N/C(=N\OS(=O)(=O)c1ccc2ccccc2c1)c1ccncc1,n,n,28,n,n,n,68
CC(=O)Nc1ccc(-c2ccnc3c2CC(C(=O)Nc2cccc(C(C)=O)c2)O3)cc1 (centres undefined),x,n,x,x,n,n,x
CC1=NOC(=O)/C1=C\c1ccc(-c2cccc(Cl)c2)o1,n,n,15,x,96,n,n
SMILES,APJ antagonist,EBI2 block,APJ agonist,CCR6 antag,CXCR6 block,HTR2A ag,APJ ag confirm
Cc1cc(C)cc(S(=O)(=O)c2cn(C)c3cc(N4CCN(C)CC4)c(F)cc3c2=O)c1,n,n,38,n,n,n,n
CCOC(=O)c1oc2nc3c(cc2c1N)CCCC3,n,n,117,n,n,n,n
O=C1Nc2ccccc2N=C(c2ccc3c(c2)OCO3)C1N(C(=O)c1ccc2ccccc2c1)C1CC1 (centres undefined),x,n,x,x,n,n,x
COc1ccc2sc(N(CCCN(C)C)C(=O)c3ccc(S(=O)(=O)N4CCc5ccccc5C4)cc3)nc2c1,n,n,49.7,n,n,n,n
Cc1ccc(-n2nnc3c(=O)oc4ccccc4c32)cc1,n,n,32.3,n,n,n,n
CCN=C1S/C(=C\c2cn(CC)c3ccccc23)C(=O)N1CC,n,n,n,n,n,n,x

# High-throughput results (PubChem)
